Source: ChEMBL document CHEMBL1152185, “Synthesis of a novel 6,14-epoxymorphinan derivative and its pharmacology” (Bioorg Med Chem Lett, 2008)
pIC50, pKi: −log10 of the molar value. Active and inactive are the calls of the source. No cut-off for these calls is given here.

How the values were obtained:
Mu-type opioid receptor = Mu-type opioid receptor (Mus musculus, UniProt P42866); assay: Displacement of [3H]DAMGO from mu opioid receptor in mouse whole brain without cerebellum
Method in brief: (§1)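 Competition binding on mouse whole-brain membranes, using [³H]DAMGO for mu and [³H]DPDPE for delta. % specific binding was plotted against log concentration, and IC50 was derived from the curve.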

[1] = molecular target: Delta-type opioid receptor (Mus musculus, UniProt P32300); assay: Displacement of [3H]DPDPE from delta opioid receptor in mouse whole brain without cerebellum; method in brief: as §1
[2] = molecular target: Kappa-type opioid receptor (Cavia porcellus, UniProt P41144); assay: Displacement of [3H]U69,593 from kappa opioid receptor in guinea pig cerebellum; assay type: tissue-based
[3] = molecular target: Kappa-type opioid receptor (Mus musculus) (UniProt P33534); assay: Agonist activity at kappa opioid receptor-mediated G-protein activation in mouse whole brain membrane without cerebellum at 10 uM by [35S]GTPgammaS binding assay; assay type: functional, cell membranes
Method in brief: (§2)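 Mouse whole-brain membranes (cerebellum removed) incubated with [³⁵S]GTPγS and GDP plus agonist at 10^-5 M, alone or together with nor-BNI or b-FNA (levels not given). The read-out is % stimulation of [³⁵S]GTPγS binding.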

[4] = molecular target: Kappa-type opioid receptor (Mus musculus) (UniProt P33534); assay: Agonist activity at kappa opioid receptor-mediated G-protein activation in mouse whole brain membrane without cerebellum at 10 uM by [35S]GTPgammaS binding assay in presence of nor-BNI; assay type: functional, cell membranes; method in brief: as §2
[5] = molecular target: Kappa-type opioid receptor (Mus musculus) (UniProt P33534); assay: Agonist activity at kappa opioid receptor-mediated G-protein activation in mouse whole brain membrane without cerebellum at 10 uM by [35S]GTPgammaS binding assay in presence of beta-funaltrexamine; assay type: functional, cell membranes; method in brief: as §2
Mus musculus [6] = assay: Antinociceptive activity in mouse at 10 mg/kg, sc by hotplate test; assay type: functional, organism-based; parameters: dose 10 mg/kg
Method in brief: (§3)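 Mice were given agonist 10 mg/kg sc, and antinociception was read in the hot-plate and tail-flick tests. Pretreatment was saline or nor-BNI (5 or 20 mg/kg sc) 24 h before agonist. Data are mean with SEM, n = 6–8, compared with the saline–agonist group.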

Mus musculus [7] = assay: Antinociceptive activity in mouse at 10 mg/kg, sc by tail-flick test; assay type: functional, organism-based; parameters: dose 10 mg/kg; method in brief: as §3
Mus musculus [8] = assay: Antinociceptive activity in mouse assessed as inhibition of analgesia at 10 mg/kg, sc pretreated with 20 mg/kg, sc nor-BNI for 24 hrs by hotplate test; assay type: functional, organism-based; method in brief: as §3
Mus musculus [9] = assay: Antinociceptive activity in mouse assessed as inhibition of analgesia at 10 mg/kg, sc pretreated with 20 mg/kg, sc nor-BNI for 24 hrs by tail-flick test; assay type: functional, organism-based; method in brief: as §3
Mus musculus [10] = assay: Antinociceptive activity in mouse assessed as inhibition of analgesia at 10 mg/kg, sc pretreated with 20 mg/kg, sc beta-funaltrexamine for 24 hrs by hotplate test; assay type: functional, organism-based
Method in brief: (§4)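 Mouse hot-plate and tail-flick antinociception after agonist 10 mg/kg sc. Pretreatment was saline, b-FNA 20 mg/kg sc or NTI 3 mg/kg sc, given at 24 h or 30 min before agonist. Data are mean with SEM of 6–8 trials.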

Mus musculus [11] = assay: Antinociceptive activity in mouse assessed as inhibition of analgesia at 10 mg/kg, sc pretreated with 20 mg/kg, sc beta-funaltrexamine for 24 hrs by tail-flick test; assay type: functional, organism-based; method in brief: as §4
Mus musculus [12] = assay: Antinociceptive activity in mouse assessed as inhibition of analgesia at 10 mg/kg, sc pretreated with 3 mg/kg, sc NTI for 24 hrs by hotplate test; assay type: functional, organism-based; method in brief: as §4
Mus musculus [13] = assay: Antinociceptive activity in mouse assessed as inhibition of analgesia at 10 mg/kg, sc pretreated with 3 mg/kg, sc NTI for 24 hrs by tail-flick test; assay type: functional, organism-based; method in brief: as §4

Sequence of Kappa-type opioid receptor (Mus musculus) (P33534 whole entry): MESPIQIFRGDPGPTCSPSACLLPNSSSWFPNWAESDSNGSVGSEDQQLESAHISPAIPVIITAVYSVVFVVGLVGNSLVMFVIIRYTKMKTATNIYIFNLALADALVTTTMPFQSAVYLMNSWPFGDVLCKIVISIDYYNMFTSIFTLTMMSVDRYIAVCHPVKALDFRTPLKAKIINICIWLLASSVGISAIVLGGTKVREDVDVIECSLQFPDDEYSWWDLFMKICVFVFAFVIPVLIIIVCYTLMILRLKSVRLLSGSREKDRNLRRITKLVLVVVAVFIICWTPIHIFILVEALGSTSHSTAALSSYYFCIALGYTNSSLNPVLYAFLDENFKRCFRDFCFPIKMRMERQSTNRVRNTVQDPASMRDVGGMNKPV
Sequence of Delta-type opioid receptor (P32300 whole entry): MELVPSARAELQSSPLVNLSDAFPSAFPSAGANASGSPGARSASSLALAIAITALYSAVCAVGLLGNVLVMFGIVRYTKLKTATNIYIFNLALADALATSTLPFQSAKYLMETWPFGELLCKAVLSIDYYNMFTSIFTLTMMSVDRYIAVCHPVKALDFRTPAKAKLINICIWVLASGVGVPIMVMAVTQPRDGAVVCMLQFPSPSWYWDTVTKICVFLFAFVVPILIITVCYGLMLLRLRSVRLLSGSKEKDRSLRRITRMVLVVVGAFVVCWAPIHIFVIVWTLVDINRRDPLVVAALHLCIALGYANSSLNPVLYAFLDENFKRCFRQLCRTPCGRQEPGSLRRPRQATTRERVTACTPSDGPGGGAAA
Sequence of Mu-type opioid receptor (P42866 whole entry): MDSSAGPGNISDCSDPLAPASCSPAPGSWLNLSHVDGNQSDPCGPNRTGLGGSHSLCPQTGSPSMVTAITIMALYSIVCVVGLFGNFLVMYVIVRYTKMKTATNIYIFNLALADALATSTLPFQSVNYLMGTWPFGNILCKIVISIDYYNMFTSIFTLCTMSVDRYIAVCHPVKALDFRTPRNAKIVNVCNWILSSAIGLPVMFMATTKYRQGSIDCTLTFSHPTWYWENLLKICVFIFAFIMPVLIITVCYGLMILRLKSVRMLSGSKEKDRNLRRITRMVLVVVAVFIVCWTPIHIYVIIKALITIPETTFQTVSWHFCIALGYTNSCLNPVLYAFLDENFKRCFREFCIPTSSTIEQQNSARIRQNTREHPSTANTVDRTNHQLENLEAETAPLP
Sequence of Kappa-type opioid receptor (P41144 whole entry): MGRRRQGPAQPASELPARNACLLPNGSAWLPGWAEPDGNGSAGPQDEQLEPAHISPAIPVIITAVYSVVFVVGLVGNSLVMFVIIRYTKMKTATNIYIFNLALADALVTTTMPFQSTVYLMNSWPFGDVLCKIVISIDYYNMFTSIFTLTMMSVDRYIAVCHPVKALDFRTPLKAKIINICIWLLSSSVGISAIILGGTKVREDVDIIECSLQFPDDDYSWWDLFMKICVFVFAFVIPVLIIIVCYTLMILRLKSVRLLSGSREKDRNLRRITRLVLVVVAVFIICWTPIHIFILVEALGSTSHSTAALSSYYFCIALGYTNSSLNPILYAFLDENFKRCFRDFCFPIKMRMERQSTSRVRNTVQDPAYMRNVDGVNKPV

Row | Compound | pKi (Mu-type opioid receptor) | pKi [1] | pKi [2] | pIC50 (Mu-type opioid receptor) | pIC50 [1] | Activity [3] | Activity [4] | Activity [5] | Activity (Mus musculus [6]) | Activity (Mus musculus [7]) | Activity (Mus musculus [8]) | Activity (Mus musculus [9]) | Activity (Mus musculus [10]) | Activity (Mus musculus [11]) | Activity (Mus musculus [12]) | Activity (Mus musculus [13])
1 | O=C1N(CCc2ccccc2)CO[C@]12CC[C@@]1(O)[C@@H]3Cc4ccc(O)c5c4[C@@]1(CCN3CC1CC1)[C@H]2O5 | 8.34 | 8.32 | 8.06 | – | – | – | – | – | – | – | – | – | – | – | – | –
2 | O=C(NC[C@]12CC[C@@]3(O1)[C@@H]1Cc4ccc(O)cc4[C@@]3(CCN1CC1CC1)C2)c1ccccc1 | – | – | – | 9.54 | 8.68 | 29.8% | 10.7% | 19.2% | Active | Active | Active | Active | inactive | inactive | inactive | inactive
